The results in this text go back to article PMC3149845 (The Journal of neuroscience : the official journal of the …, 2011).

Experiment [1] has as its target smTas1R2:T40S/S67I+smTas1R3 (Saimiri sciureus, UniProt A3QP08, S67I/T40S). Description: Ca2+ mobilization, mutated squirrel monkey receptor. It counts as cell-based, squirrel monkey (Saimiri sciureus). The conditions noted are these: aspartame 10mM, neotame 1mM, sucralose 2 mM. For orientation: A change in cytosolic calcium serves as a functional read-out for many receptors and channels.

Experiment [2] concerns the target smTas1R2:T40S/E142D+smTas1R3 (Saimiri sciureus, UniProt A3QP08, E142D/T40S). Described as above. It counts as cell-based, squirrel monkey (Saimiri sciureus). The conditions noted are these: for response in dose-response experiment: versus smTas1R2+smTas1R3.
Experiment [3] concerns the target hTas1R2:S40T/I67S+hTas1R3 (Homo sapiens, UniProt Q8TE23, I67S/S40T). The experiment is described as follows: Ca2+ mobilization, mutated human receptor. Type of experiment: cell-based. To be noted: aspartame 10mM, neotame 1mM, sucralose 2 mM; compared with hTas1R2/hTas1R3. Put shortly:
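Mutant hTas1R2 with hTas1R3 and Gα16-gust44 in HEK293E cells (50,000/well, 0.06 μg each plasmid per well); 44 h post-transfection, loaded with 3 μM Fluo-4 AM in HBSS/20 mM HEPES for 1 h. Fluorescence (ex 488/em 525 nm) recorded every 2 s, tastant at 30 s, 150 s further. ΔF/F normalized to the hTas1R2/hTas1R3 sucralose (2 mm) maximum; three independent experiments; one-way ANOVA with Tukey test.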

The target in a further experiment is hTas1R2:I67S+hTas1R3 (Homo sapiens, UniProt Q8TE23, I67S). Description: Ca2+ mobilization, mutated human receptor. It counts as cell-based. To be noted: aspartame 10mM, neotame 1mM, sucralose 2 mM; compared with hTas1R2/hTas1R3. The method, boiled down:
(§1)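 HEK293E cells grown at 37°C in Opti-MEM with 5% FBS and seeded at 50,000/well. Cells co-lipofected with Tas1R plasmids and Gα16-gust44 (0.06 μg each per well); medium changed at 20 h, assayed 24 h later. Cells loaded 1 h with Fluo-4 AM in HEPES-buffered HBSS. Tastant added at 30 s; fluorescence (ex 488/em 525 nm) read every 2 s for 150 s more. ΔF/F normalised to human receptor maximal sucralose response; mean ± SEM, three independent experiments.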

In another experiment the target is smTas1R2:T40S+smTas1R3 (Saimiri sciureus, UniProt A3QP08, T40S). The experiment is described as follows: Ca2+ mobilization, mutated squirrel monkey receptor. It counts as cell-based, squirrel monkey (Saimiri sciureus). The conditions noted are these: aspartame 10mM, neotame 1mM, sucralose 2 mM; compared with smTas1R2/smTas1R3.
A further experiment deals with T1, smTas1R2/hTas1R3 (Saimiri sciureus, UniProt A3QP08).
T1 sequence (A3QP08 20-834): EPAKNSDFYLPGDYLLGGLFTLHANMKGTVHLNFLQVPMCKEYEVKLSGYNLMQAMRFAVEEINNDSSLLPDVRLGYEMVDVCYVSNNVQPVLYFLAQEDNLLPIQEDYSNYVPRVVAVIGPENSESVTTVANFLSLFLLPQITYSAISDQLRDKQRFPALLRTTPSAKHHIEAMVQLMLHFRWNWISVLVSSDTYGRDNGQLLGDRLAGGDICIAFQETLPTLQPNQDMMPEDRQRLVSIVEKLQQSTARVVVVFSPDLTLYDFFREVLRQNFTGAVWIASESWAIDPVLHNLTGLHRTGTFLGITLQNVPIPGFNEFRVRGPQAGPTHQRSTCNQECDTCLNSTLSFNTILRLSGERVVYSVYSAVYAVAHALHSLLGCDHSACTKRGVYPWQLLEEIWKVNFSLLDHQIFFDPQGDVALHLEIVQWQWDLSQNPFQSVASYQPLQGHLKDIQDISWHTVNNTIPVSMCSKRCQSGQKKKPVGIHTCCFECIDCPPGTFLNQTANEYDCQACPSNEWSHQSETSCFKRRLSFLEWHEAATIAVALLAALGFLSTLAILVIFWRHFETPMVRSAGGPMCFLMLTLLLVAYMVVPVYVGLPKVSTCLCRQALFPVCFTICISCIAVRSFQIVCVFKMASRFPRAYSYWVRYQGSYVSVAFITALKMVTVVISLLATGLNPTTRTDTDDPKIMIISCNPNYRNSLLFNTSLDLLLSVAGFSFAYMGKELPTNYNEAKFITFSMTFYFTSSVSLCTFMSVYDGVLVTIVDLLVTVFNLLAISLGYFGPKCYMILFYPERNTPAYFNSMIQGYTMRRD
T1 sequence (Q7RTX0 21-852 partner): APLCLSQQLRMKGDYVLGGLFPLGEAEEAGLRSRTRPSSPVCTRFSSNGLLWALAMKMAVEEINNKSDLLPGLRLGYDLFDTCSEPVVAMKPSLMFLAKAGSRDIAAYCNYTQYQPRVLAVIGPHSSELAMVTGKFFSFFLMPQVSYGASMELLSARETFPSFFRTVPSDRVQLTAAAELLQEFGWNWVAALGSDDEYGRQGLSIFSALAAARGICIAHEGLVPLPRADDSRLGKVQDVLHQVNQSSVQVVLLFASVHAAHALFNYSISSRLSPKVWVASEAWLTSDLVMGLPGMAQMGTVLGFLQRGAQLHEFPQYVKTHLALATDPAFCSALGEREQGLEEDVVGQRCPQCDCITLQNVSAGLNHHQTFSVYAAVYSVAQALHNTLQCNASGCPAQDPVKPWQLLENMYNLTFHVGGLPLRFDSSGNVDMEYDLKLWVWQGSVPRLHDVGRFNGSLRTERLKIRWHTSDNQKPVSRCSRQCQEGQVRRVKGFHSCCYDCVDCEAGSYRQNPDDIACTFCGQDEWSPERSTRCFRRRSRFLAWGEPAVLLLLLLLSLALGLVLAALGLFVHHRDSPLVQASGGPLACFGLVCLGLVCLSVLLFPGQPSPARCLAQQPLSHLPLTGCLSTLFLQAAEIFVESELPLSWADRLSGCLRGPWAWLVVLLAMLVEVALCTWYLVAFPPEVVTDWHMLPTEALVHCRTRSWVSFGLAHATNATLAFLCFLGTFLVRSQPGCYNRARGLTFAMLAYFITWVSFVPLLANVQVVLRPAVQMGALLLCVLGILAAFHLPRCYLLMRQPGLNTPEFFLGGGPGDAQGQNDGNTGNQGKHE
Description: Ca2+ mobilization, mismatched receptor. Type of experiment: cell-based, human/squirrel monkey. The conditions noted are these: aspartame 10mM, neotame 1mM, sucralose 2 mM, D-tryptophan 5mM, sucrose 150mM. Put shortly: as §1

The test system of experiment [4] is All the human and squirrel monkey mutants. The experiment is described as follows: Ca2+ mobilization, control response of all mutants. Type of experiment: cell-based. The conditions noted are these: sucralose 2 mM. The method, boiled down: as §1
Where [5] appears, read: ΔF/F normalized to maximum response of hTas1R2/hTas1R3 to neotame.

Read-outs that look alike come from different tables or passages of the source. Peptide text beside a SMILES is read from it.

smTas1R2:T40S/E142D+smTas1R3, sequence (A3QP08 20-834 T40S/E142D): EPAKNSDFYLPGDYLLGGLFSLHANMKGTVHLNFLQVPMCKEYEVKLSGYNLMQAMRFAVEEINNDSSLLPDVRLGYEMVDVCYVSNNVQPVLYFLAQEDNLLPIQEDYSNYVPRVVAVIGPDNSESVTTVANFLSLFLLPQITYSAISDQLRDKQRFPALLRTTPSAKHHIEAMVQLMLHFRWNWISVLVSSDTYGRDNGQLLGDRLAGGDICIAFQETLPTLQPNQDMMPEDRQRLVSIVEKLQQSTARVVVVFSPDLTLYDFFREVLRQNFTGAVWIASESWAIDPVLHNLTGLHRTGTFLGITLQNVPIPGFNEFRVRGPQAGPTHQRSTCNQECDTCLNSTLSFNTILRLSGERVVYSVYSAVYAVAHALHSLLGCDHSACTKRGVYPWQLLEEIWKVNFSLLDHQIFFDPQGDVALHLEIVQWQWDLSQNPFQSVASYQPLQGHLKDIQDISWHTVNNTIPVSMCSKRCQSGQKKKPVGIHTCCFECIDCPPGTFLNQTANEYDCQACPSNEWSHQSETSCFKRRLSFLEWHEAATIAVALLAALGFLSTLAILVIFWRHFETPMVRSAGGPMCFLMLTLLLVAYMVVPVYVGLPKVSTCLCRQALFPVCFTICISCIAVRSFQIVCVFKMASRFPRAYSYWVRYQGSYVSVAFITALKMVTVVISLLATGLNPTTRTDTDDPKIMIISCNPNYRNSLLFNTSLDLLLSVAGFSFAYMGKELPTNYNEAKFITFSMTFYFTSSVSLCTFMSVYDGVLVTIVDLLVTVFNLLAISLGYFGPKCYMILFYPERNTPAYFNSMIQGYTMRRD
smTas1R2:T40S+smTas1R3, sequence (A3QP08 20-834 T40S): as the sequence (A3QP08 20-834 T40S/E142D) above, with D123E counted along it
smTas1R2:T40S/S67I+smTas1R3, sequence (A3QP08 20-834 T40S/S67I): as the sequence (A3QP08 20-834 T40S/E142D) above, with S48I, D123E counted along it
hTas1R2:I67S+hTas1R3, sequence (Q8TE23 20-839 I67S, one chain of several): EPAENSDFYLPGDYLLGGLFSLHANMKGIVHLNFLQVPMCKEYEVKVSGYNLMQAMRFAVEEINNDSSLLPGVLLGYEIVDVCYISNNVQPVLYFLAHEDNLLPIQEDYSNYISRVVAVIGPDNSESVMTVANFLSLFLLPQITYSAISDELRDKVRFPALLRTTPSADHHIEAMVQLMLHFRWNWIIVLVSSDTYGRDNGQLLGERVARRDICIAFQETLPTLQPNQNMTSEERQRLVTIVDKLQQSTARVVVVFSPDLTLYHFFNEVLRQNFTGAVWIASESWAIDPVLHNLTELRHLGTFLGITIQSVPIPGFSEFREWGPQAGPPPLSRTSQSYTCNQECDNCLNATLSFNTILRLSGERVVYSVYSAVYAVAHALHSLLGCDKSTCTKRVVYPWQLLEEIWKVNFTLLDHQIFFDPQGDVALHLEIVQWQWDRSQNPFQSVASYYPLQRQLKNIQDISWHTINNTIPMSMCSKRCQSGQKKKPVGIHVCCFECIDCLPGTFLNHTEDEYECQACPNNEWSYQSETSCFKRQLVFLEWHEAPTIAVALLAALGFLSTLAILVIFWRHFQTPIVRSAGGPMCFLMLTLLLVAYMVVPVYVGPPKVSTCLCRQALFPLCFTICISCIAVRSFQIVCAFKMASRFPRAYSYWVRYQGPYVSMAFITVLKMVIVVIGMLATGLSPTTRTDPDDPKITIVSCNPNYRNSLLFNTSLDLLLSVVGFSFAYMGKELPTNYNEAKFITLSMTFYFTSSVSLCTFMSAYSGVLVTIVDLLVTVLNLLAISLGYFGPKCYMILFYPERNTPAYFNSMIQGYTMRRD
hTas1R2:S40T/I67S+hTas1R3, sequence (Q8TE23 20-839 S40T/I67S, one chain of several): as the sequence (Q8TE23 20-839 I67S, one chain of several) above, with S21T counted along it

Turning to `COC(=O)[C@H](Cc1ccccc1)NC(=O)[C@@H](N)CC(=O)O` [aspartame, L-α-aspartly-L-phenylalanine methyl ester] (H-Asp-Phe-OMe), the “calcium response to sweetener” value in experiment [1] was “no response”; in experiment [3], “greater than multiple mutants that contained the D142E mutant”; at hTas1R2:I67S+hTas1R3, “mild phenotype”; at smTas1R2:T40S+smTas1R3, “not able to recover”. The molecule also had an EC50 in experiment [2] of 1400 µM. In addition, the “response in dose-response experiment” value in experiment [2] (dose-response) is reported as “good response”. Also, in experiment [2] (setting [5]), the “Bottom (B) of sigmoid dose-response fit” value was −3.314. Also, the “Top (T) of sigmoid dose-response fit” value in experiment [2] (setting [5]) was 42.4.

Consider `COC(=O)[C@H](Cc1ccccc1)NC(=O)[C@H](CC(=O)O)NCCC(C)(C)C` [neotame], for which the “calcium response to sweetener” value was “no response” in experiment [1], “slightly reduced response” at hTas1R2:I67S+hTas1R3 and “not able to recover” at smTas1R2:T40S+smTas1R3. In addition, the EC50 in experiment [2] (HEK293E cells with Gα16-gust44, dose-response, calcium mobilization) is 2100 µM. In experiment [2] (dose-response), the “response in dose-response experiment” value was “good responses”. For the same molecule, the “Top (T) of sigmoid dose-response fit” value in experiment [2] (setting [5]) was 69.46.

Turning to `OC[C@H]1O[C@H](O[C@]2(CCl)O[C@H](CCl)[C@@H](O)[C@@H]2O)[C@H](O)[C@@H](O)[C@H]1Cl` [sucralose], the “calcium response to sweetener” value at smTas1R2/hTas1R3 was “remained intact or reduced”. In experiment [4], the “calcium response to the control sweetener” value is on record as “significant level of response”.

The EC50 is the concentration giving half of the maximal effect.
